According to ChEMBL document CHEMBL1140245, “Identification of antitumor activity of pyrazole oxime ethers” (Bioorg Med Chem Lett, 2005):
In brackets after ≈: the same amount, converted by molar mass.

Legend:
HCT-15 = test: Cytotoxic activity against HCT15 cell line (human colon solid tumor cell line); type: functional, cell-based
A549 [1] = test: Cytotoxic activity against A549 cell line (non-small cell lung carcinoma); type: functional, cell-based, Homo sapiens
XF498 = test: Cytotoxic activity against XF498 cell line (human CNS solid tumor); type: functional, cell-based
SK-MEL-2 = test: Cytotoxic activity against SKMEL-2 cell line; type: functional, cell-based, Homo sapiens
SK-OV-3 = test: Cytotoxic activity against SKOV-3 cell line (human solid ovarian tumor cell line); type: functional, cell-based
MKN-45 = test: In vitro antiproliferative activity against MKN45 cell line (human stomach tumor) at 1 uM concentration; type: functional
Procedure, shortened: (§1)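 Each cell line was exposed to test compound at a single concentration of 1 µM, and activity was reported as percent inhibition.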

A549 [2] = test: In vitro antiproliferative activity against A549 cell line (human lung tumor) at 1 uM concentration; type: functional; procedure, shortened: as §1
HepG2 = test: In vitro antiproliferative activity against HepG2 cell line (human liver tumor) at 1 uM concentration; type: functional; procedure, shortened: as §1
MCF7 = test: In vitro antiproliferative activity against MCF-7 cell line (human breast tumor) at 1 uM concentration; type: functional; procedure, shortened: as §1
[3] = Homo sapiens, HCT-15, read-out: IC50
[4] = Homo sapiens, A549, read-out: IC50
[5] = Homo sapiens, XF498, read-out: IC50
[6] = Homo sapiens, SK-MEL-2, read-out: IC50
[7] = Homo sapiens, SK-OV-3, read-out: IC50

Row | Molecule | IC50 (HCT-15; [3]) | IC50 (A549 [1]; [4]) | IC50 (XF498; [5]) | IC50 (SK-MEL-2; [6]) | IC50 (SK-OV-3; [7]) | inhibition at 1 µM (MKN-45) | inhibition at 1 µM (A549 [2]) | inhibition at 1 µM (HepG2) | inhibition at 1 µM (MCF7) | further results
1 | Cc1nn(C)c(-n2cccn2)c1/C=N/OCc1ccc(C(=O)OC(C)(C)C)cc1 | 3.63 µg/mL (≈ 9.18 µM) | 2.49 µg/mL (≈ 6.3 µM) | 5.51 µg/mL (≈ 13.9 µM) | 28.8 µg/mL (≈ 72.8 µM) | 9.63 µg/mL (≈ 24.4 µM) | – | – | – | – | –
2 | Cc1nn(C)c(Sc2ccccc2)c1/C=N/OCc1ccc(C(=O)OC(C)(C)C)cc1 | 0.26 µg/mL (≈ 0.594 µM) | 0.13 µg/mL (≈ 0.297 µM) | 0.28 µg/mL (≈ 0.64 µM) | 4.91 µg/mL (≈ 11.2 µM) | 0.92 µg/mL (≈ 2.1 µM) | – | – | – | – | –
3 | Cc1nn(C)c(Oc2ccccc2)c1/C=N/OCCN1CCN(Cc2ccc(C(F)(F)F)cc2)CC1 | – | – | – | – | – | 15.4% | 39.7% | 14.4% | 37.7% | –
4 | Cc1nn(C)c(Oc2ccccc2)c1/C=N/OCCN(C)C | – | – | – | – | – | -29% | -5.9% | -36.1% | 8.9% | –
5 | Cc1nn(C)c(-n2cccc2)c1/C=N/OCc1ccc(C(=O)OC(C)(C)C)cc1 | 2.48 µg/mL (≈ 6.29 µM) | 1.64 µg/mL (≈ 4.16 µM) | 2.67 µg/mL (≈ 6.77 µM) | 24.9 µg/mL (≈ 63.1 µM) | 3.91 µg/mL (≈ 9.91 µM) | – | – | – | – | –
6 | Cc1nn(C)c(N(C)C)c1/C=N/OCc1ccc(C(=O)OC(C)(C)C)cc1 | 6.22 µg/mL (≈ 16.7 µM) | 2.76 µg/mL (≈ 7.41 µM) | 3.87 µg/mL (≈ 10.4 µM) | 23.9 µg/mL (≈ 64.3 µM) | 9.06 µg/mL (≈ 24.3 µM) | – | – | – | – | –
7 | Cc1c(CO/N=C/c2c(-c3ccccc3)nn(-c3ccccc3)c2Oc2ccc(Cl)cc2)cccc1-c1ccccc1 | – | – | – | – | – | -15% | -10.1% | -14.8% | -17.5% | –
8 | COc1cccc(CO/N=C/c2c(C)nn(C)c2Oc2ccccc2)c1 | – | – | – | – | – | -19.6% | 1% | -41.2% | 8.4% | –
9 | CC(C)c1nn(-c2ccccc2)c(Oc2ccc(Cl)cc2)c1/C=N/OCc1ccc(C(=O)OC(C)(C)C)cc1 | – | – | – | – | – | -27% | -10% | -14.7% | -4.9% | –
10 | COC(=O)c1ccc(CO/N=C/c2c(C)nn(C)c2Oc2ccc(Cl)cc2)cc1 | – | – | – | – | – | 26.1% | 49.9% | 20.3% | 33.6% | –
11 | Cc1nn(C)c(N2CCCC2)c1/C=N/OCc1ccc(C(=O)OC(C)(C)C)cc1 | 0.1 µg/mL (≈ 0.251 µM) | 0.13 µg/mL (≈ 0.326 µM) | 0.12 µg/mL (≈ 0.301 µM) | 14.4 µg/mL (≈ 36.2 µM) | 3.19 µg/mL (≈ 8 µM) | – | – | – | – | –
12 | CCOC(=O)c1ccc(CO/N=C/c2c(C)nn(C)c2Oc2ccc(Cl)cc2)cc1 | – | – | – | – | – | 20.9% | 48.2% | 27.4% | 33.9% | –
13 | Cc1nn(C)c(N2CCOCC2)c1/C=N/OCc1ccc(C(=O)OC(C)(C)C)cc1 | 1.83 µg/mL (≈ 4.41 µM) | 0.39 µg/mL (≈ 0.941 µM) | 1.04 µg/mL (≈ 2.51 µM) | 16.7 µg/mL (≈ 40.3 µM) | 8.87 µg/mL (≈ 21.4 µM) | – | – | – | – | –
14 | Cc1nn(C)c(Oc2ccccc2)c1/C=N/OCc1cccc(-c2ccccc2)c1C | – | – | – | – | – | -12.1% | 5% | -13.2% | 24.4% | –
15 | Cc1nn(C)c(Oc2ccccc2)c1/C=N/OCCN1CCN(Cc2ccccc2)CC1 | – | – | – | – | – | 10.5% | 28.4% | 6.7% | 23.4% | –
16 | Cc1ccc(CO/N=C/c2c(C)nn(C)c2Oc2ccc(Cl)cc2)cc1 | – | – | – | – | – | 30.4% | 50% | 31.3% | 30.7% | –
17 | Cc1nn(C)c(Oc2ccccc2)c1/C=N/OCc1ccc([N+](=O)[O-])cc1 | – | – | – | – | – | 18.3% | 39.4% | -2.8% | 24% | –
18 | Cc1nn(C)c(Oc2ccccc2)c1/C=N/OCCN1CCCC1 | – | – | – | – | – | -24.2% | -8.2% | -25% | 7.7% | –

Row | Molecule | IC50 (HCT-15; [3]) | IC50 (A549 [1]; [4]) | IC50 (XF498; [5]) | IC50 (SK-MEL-2; [6]) | IC50 (SK-OV-3; [7]) | inhibition at 1 µM (MKN-45) | inhibition at 1 µM (A549 [2]) | inhibition at 1 µM (HepG2) | inhibition at 1 µM (MCF7) | further results
19 | CC(C)c1nn(-c2ccccc2)c(Oc2ccc(Cl)cc2)c1/C=N/OCc1ccc(C(F)(F)F)cc1 | – | – | – | – | – | -15.4% | -12.1% | -2.2% | -1.9% | –
20 | Cc1nn(C)c(Oc2ccccc2)c1/C=N/OCCN1CCCCC1 | – | – | – | – | – | -22.5% | -9.9% | -29% | 3.2% | –
21 | COc1cccc2c1C(=O)c1c(O)c3c(c(O)c1C2=O)C[C@@](O)(C(=O)CO)C[C@@H]3O[C@H]1C[C@H](N)[C@H](O)[C@H](C)O1 [DOXORUBICIN] | 0.28 µg/mL (≈ 0.515 µM) | 0.05 µg/mL (≈ 0.092 µM) | 0.09 µg/mL (≈ 0.166 µM) | 0.07 µg/mL (≈ 0.129 µM) | 0.09 µg/mL (≈ 0.166 µM) | – | – | – | – | –
22 | Cc1nn(C)c(Oc2ccccc2)c1/C=N/OCCN1CCOCC1 | – | – | – | – | – | -28% | -19.4% | -40.5% | 5.4% | –
23 | CISPLATIN | – | – | – | – | – | – | – | – | – | IC50 (HCT-15; hct-15): 6.91 µg/mL; IC50 (A549 [1]; a549): 3.09 µg/mL; IC50 (XF498; xf498): 3.47 µg/mL; IC50 (SK-MEL-2; sk-mel-2): 3.28 µg/mL; IC50 (SK-OV-3; sk-ov-3): 3.42 µg/mL
24 | Cc1ccc(CO/N=C/c2c(C)nn(C)c2Oc2ccccc2)cc1 | – | – | – | – | – | 17.9% | 29.1% | 8.4% | 38.2% | –
25 | Cc1nn(C)c(Oc2ccc(Cl)cc2)c1/C=N/OCc1ccc(C(=O)OC(C)(C)C)cc1 | 0.01 µg/mL (≈ 0.0219 µM) | 0.1 µg/mL (≈ 0.219 µM) | 0.02 µg/mL (≈ 0.0439 µM) | 18.8 µg/mL (≈ 41.2 µM) | 0.28 µg/mL (≈ 0.614 µM) | – | – | – | – | –
26 | Cc1nn(C)c(-n2ccc3ccccc32)c1/C=N/OCc1ccc(C(=O)OC(C)(C)C)cc1 | 1.57 µg/mL (≈ 3.53 µM) | 0.43 µg/mL (≈ 0.967 µM) | 1.61 µg/mL (≈ 3.62 µM) | 26.5 µg/mL (≈ 59.6 µM) | 2.07 µg/mL (≈ 4.66 µM) | – | – | – | – | –
27 | Cc1nn(-c2ccccn2)c(Oc2ccccc2)c1/C=N/OCc1ccc(C(=O)OC(C)(C)C)cc1 | – | – | – | – | – | -9.8% | -9.1% | -25.1% | -14.8% | –
28 | Cc1nn(C)c(Oc2ccccc2)c1/C=N/OCc1ccc(C(F)(F)F)cc1 | – | – | – | – | – | 11% | 34.7% | 5.8% | 30.5% | –
29 | CCOC(=O)c1ccc(CO/N=C/c2c(C)nn(-c3ccccc3)c2Oc2ccc(Cl)cc2)cc1 | – | – | – | – | – | -17.8% | -9.9% | -31.8% | 12% | –
30 | Cc1nn(-c2ccccc2)c(Oc2ccc(Cl)cc2)c1/C=N/OCc1ccc(C(=O)OC(C)(C)C)cc1 | – | – | – | – | – | -9.9% | -6.1% | -31.1% | -8.4% | –
31 | Cc1nn(C)c(Oc2ccc(Cl)cc2)c1/C=N/OCc1ccc([N+](=O)[O-])cc1 | – | – | – | – | – | 24.6% | 39.6% | 18.4% | 27.1% | –
32 | Cc1nn(C)c(-n2ccnc2)c1/C=N/OCc1ccc(C(=O)OC(C)(C)C)cc1 | 8.67 µg/mL (≈ 21.9 µM) | 5.93 µg/mL (≈ 15 µM) | 8.15 µg/mL (≈ 20.6 µM) | 9.35 µg/mL (≈ 23.6 µM) | 14.1 µg/mL (≈ 35.6 µM) | – | – | – | – | –
33 | Cc1nn(C)c(Oc2ccccc2)c1/C=N/OCCN1CCN(Cc2ccc(C(=O)OC(C)(C)C)cc2)CC1 | – | – | – | – | – | 19.2% | 44.7% | 19.8% | 32% | –
34 | Cc1nn(C)c(Oc2ccc(Cl)cc2)c1/C=N/OCc1ccc(C(F)(F)F)cc1 | – | – | – | – | – | 27.6% | 50.9% | 20.6% | 16.4% | –
35 | Cc1nn(C)c(Oc2ccccc2)c1/C=N/OCc1ccc(C(=O)OC(C)(C)C)cc1 [FENPYROXYMATE] | 0.02 µg/mL (≈ 0.0474 µM) | 0.12 µg/mL (≈ 0.285 µM) | 0.04 µg/mL (≈ 0.0949 µM) | 13.3 µg/mL (≈ 31.5 µM) | 0.21 µg/mL (≈ 0.498 µM) | – | – | – | – | –
36 | COc1ccc(CO/N=C/c2c(C)nn(C)c2Oc2ccc(Cl)cc2)cc1 | – | – | – | – | – | 28.1% | 43.9% | 13.9% | 37% | –
